Only some compounds are listed: those with a hit (about 4% of all), similar ones and a draw of the others.
OX1R antag-1: human HCRTR1 antagonism | O43613 | CHO/OX1R cells, Fluo-8 calcium fluorescence, orexin A | inhibition, % at 5 µM | 330,000 tested, 0.43% active | AID 434989;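 active = inhibition above its plate's threshold, mean inhibition of all tested compounds on the plate plus 3 SD, cut at about 37% in these data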
Target sequence (O43613 whole entry, looked up): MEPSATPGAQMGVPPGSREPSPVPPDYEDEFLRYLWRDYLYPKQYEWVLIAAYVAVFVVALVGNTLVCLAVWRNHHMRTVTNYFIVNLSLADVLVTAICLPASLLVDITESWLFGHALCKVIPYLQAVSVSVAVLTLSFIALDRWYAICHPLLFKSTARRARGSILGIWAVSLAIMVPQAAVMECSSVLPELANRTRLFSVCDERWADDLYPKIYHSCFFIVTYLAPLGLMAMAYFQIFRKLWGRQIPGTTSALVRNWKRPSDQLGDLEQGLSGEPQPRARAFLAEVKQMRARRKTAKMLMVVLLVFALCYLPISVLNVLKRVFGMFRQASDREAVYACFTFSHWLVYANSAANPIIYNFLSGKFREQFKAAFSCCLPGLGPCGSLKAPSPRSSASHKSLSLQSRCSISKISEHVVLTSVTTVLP
OX1R antag-2: OX1R (human) antagonism; O43613; OX1R-expressing cells, FRET antagonist read-out; inhibition, % at 6.6 µM; 330,000 tested, 1.8% active; AID 485270; in the data active = inhibition mostly above about 38%, no sharp cut-off; inactive = mostly below about 40%
TAAR1 ag: human TAAR1 agonism; CHO RD-HGA16 TAAR1, Fluo-8 calcium fluorescence; vehicle wells 0%, saturating PEA agonist 100%; 360,000 tested, 0.99% active; AID 624467; Q96RJ0; activation, % at 3 µM;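 active = activation above the mean activation of all test compounds in the run plus 3 SD, cut at about 38% in these data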
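Test system: RD-HGA16 (CHO) cells co-expressing Gα16 and hTAAR1; dosing: one-point dosing at 3 µM (nominal); timing: 17-24 h seeding, 75 min 37 °C dye, 30 min RT; signal: kinetic Fluo-8 calcium fluorescence; read-out basis: % activation relative to PEA EC100 response; controls: DMSO and PEA EC100; replicates: n 1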
TAAR1 antagonist: human TAAR1 antagonism. inhibition, % at 3 µM. AID 624466. 360,000 tested, 1.5% active. Q96RJ0. CHO RD-HGA16 TAAR1, Fluo-8 calcium fluorescence, antagonist;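 active = inhibition above a per-plate cutoff, the mean inhibition of test compounds on that plate plus 3 SD, cut at about 49% in these data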
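System: RD-HGA16 CHO cells with stable hTAAR1 and Gα16 | Probe or stimulus: EC80 β-phenethylamine stimulus | Dosing: 3 µM, single point | Times: Dye loading 75 min at 37 °C, then 30 min room temperature | Measured by: Fluo-8 calcium-sensitive fluorescence | Read-out basis: % inhibition of agonist calcium response | Replicates: n of 1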
CHO parental Ca: counter-screen: ATP calcium response change in parental CHO cells. parental CHO-K1, ATP-induced calcium, Fluo-8 fluorescence. 330,000 tested, 0.63% active. inhibition, % at 5.6 µM;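 active = inhibition above that plate's mean sample inhibition plus 3 SD, cut at about 26% in these data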
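Test system: untransfected parental CHO cell line; also added: ATP stimulus; dosing: 5.6 µM, single dose; signal: calcium-sensitive Fluo-8 fluorescence; measure: percent inhibition of ATP-evoked calcium rise, normalized to controls; benchmarks: low control ATP plus DMSO, high control DMSO only; replication: one well per compound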
A number is an active result; - = inactive; . = no result shown.

SMILES	OX1R antag-1	OX1R antag-2	TAAR1 ag	TAAR1 antagonist	CHO parental Ca
O=C(Nc1ccon1)c1ccc(OC2CCCC2)cc1	-	-	-	-	-
COc1cccc(-c2sc3ccccc3c2-c2ccc(OCCN3CCCC3)cc2)c1	-	-	-	-	-
Cc1csc(=NC(=O)c2ccccc2)n1Cc1ccco1	-	-	-	-	-
Cc1c(C(=O)Nc2nonc2-c2ccc(F)cc2)oc2ccc(F)cc12	-	49	-	-	-
Cc1c([N+](=O)[O-])c(C(=O)NC2CCCCC2)nn1C	-	-	-	-	-
O=[N+]([O-])c1c(NCCCO)cc(SCc2ccco2)c2nonc12	-	61	-	-	-
Cc1ccccc1OCC(O)CN (stereo not given)	-	-	37.6	-	-
N#Cc1ccccc1OCC(=O)Nc1ccc(S(=O)(=O)N2CCOCC2)cc1	-	-	-	-	-
CC(=O)N1CCCc2cc(S(=O)(=O)N3CCCC(C(=O)N4CCN(c5ccccc5)CC4)C3)ccc21 (stereo not given)	-	-	-	-	-
O=[N+]([O-])c1ccc(Sc2n[nH]c(-c3ccccc3)n2)nc1	-	74.0	-	-	-
Cc1cc(C(=O)COC(=O)c2ccc(Cl)c(S(N)(=O)=O)c2)c(C)n1C1CC1	-	-	-	49	-
Cc1c(C(=O)O)cccc1-c1ccc(/C=C2\SC(=O)NC2=O)o1	-	55.6	-	-	-
COC(=O)C1CCCN1S(=O)(=O)c1ccc([N+](=O)[O-])cc1 (stereo not given)	-	36	-	-	-
COc1ccccc1C(=O)NC(=O)COC(=O)c1ccc([N+](=O)[O-])cc1	-	50	-	-	-
CCCCc1c(-c2ccc(OC)cc2)ncn1CCc1ccccc1OC	.	.	-	50	.
CCOc1ccc(-c2[nH]ncc2Oc2ccccc2OCC)c(O)c1	-	-	-	49	-
Cc1ccc(-n2c(SCC(=O)N3CC(=O)Nc4ccccc43)nc3ccccc3c2=O)cc1C	-	72	-	-	-
O=C(N/N=C/c1ccc([N+](=O)[O-])o1)C1CCCC1	-	91	-	-	-
Cc1cc(C)cc(NC(=O)NCC2CCN(Cc3cc(C)ccc3C)CC2)c1	-	-	-	-	-
CCOC(=O)NC(C(Cl)(Cl)Cl)S(=O)(=O)c1ccccc1 (stereo not given)	-	-	-	-	-
Cc1cc(C)c2c(N)c(C(=O)N/N=C/c3cccnc3)sc2n1	-	47.1	-	-	-
COc1ccc(-c2n(CC(=O)OC3CC(C)CCC3C(C)C)c3ccccc3[n+]2C)cc1 (stereo not given)	.	.	-	-	.
Fc1ccccc1-c1nc(NCc2ccco2)c2ccccc2n1	-	-	-	-	-
COc1ccc(-c2cc(NC(=O)Cc3c(C)[nH]c4ccccc34)ccc2Nc2cccnc2)cc1F	.	.	-	-	.
Cc1cc(C(C#N)c2ccc(Cl)cc2)c(Cl)cc1NC(=O)c1cc(I)cc(I)c1O (stereo not given)	-	62	-	-	47
SMILES	OX1R antag-1	OX1R antag-2	TAAR1 ag	TAAR1 antagonist	CHO parental Ca
O=c1c2cc(F)ccc2sn1-c1ccc(F)cc1	-	32.1	.	.	-
COc1cc(NC(=O)CCc2nnc3ccc(N4CCCCC4)nn23)cc(OC)c1OC	-	-	-	-	-
O=C(CCS(=O)(=O)Cc1ccccc1)Nc1ncc([N+](=O)[O-])s1	-	49	-	-	-
CN(C(=O)c1cccs1)C1(C)CCS(=O)(=O)C1 (stereo not given)	-	-	-	-	-
O=C(Cn1cccc1C(=O)c1ccccc1)NCc1ccccc1Cl	-	-	-	-	-
CCNC(=O)N1CCN(c2ccc(N3CCN(C(=O)NCC)[C@@H](C)C3)c(C)c2)[C@H](C)C1	.	.	-	-	.
CCS(=O)(=O)N1Cc2ccccc2CC1C(=O)Nc1ncc(C)s1 (stereo not given)	-	-	-	-	-
CCOC(=O)C1CCCN(C(=S)Nc2ccc(Nc3ccccc3)cc2)C1 (stereo not given)	-	-	44	-	-
CCCOc1ccc(CCc2n[nH]c(=S)n2Cc2ccccc2)cc1	-	-	-	51	-
CCC(NC(=O)c1ccncc1)c1ccccc1 (stereo not given)	-	-	-	-	-
CCCc1cc(=O)[nH]c(NCCc2ccccc2)n1	-	-	-	-	-
COc1cccc(-c2c(C(=O)N/N=C/c3ccc(C)o3)nnn2-c2nonc2N)c1	-	-	42	-	-
O=C1OC(CN2CCOCC2)CN1N=Cc1ccc([N+](=O)[O-])o1 (stereo not given)	-	60	-	-	-
COc1cc(OC)cc(C(=O)NCCN2C(=O)S/C(=C\c3cccs3)C2=O)c1	-	35	-	-	-
O=C(CSc1nnc(-c2c[nH]c3ccccc23)n1CC1CCCO1)Nc1ccc2c(c1)OCCO2 (stereo not given)	-	-	-	-	-
CC(=O)OC1COC(OC2C(O)C(C)OC(OC3C(OC4CCC5(C)C(CCC6(C)C5CC=C5C7CC(C)(C)CCC7(C(=O)O)CCC56C)C4(C)CO)OCC(O)C3O)C2O)C(O)C1OC(C)=O (stereo not given)	105	-	.	.	101
COc1ccc2[nH]c3c(c2c1)CCN1C(=O)N([C@@H](C)C(=O)NCc2ccccc2)C(=O)[C@]31C	-	-	-	-	-
CC(NS(=O)(=O)c1ccc2c(c1)C(=O)c1cc(S(=O)(=O)NC(C)C(=O)O)ccc1-2)C(=O)O (stereo not given)	-	60	-	-	-
CCOC(=O)c1ccc(NC(=S)N2CCC(O)CC2)cc1	-	-	-	-	-
Cc1cccc(OCc2nc(C#N)c(NCc3ccc4c(c3)OCO4)o2)c1	-	-	-	-	-
O=C(OCC#CCSc1nnc(-c2cccc3ccccc23)o1)c1cccs1	-	56	-	-	-
CC[C@]12c3[nH]c4cc(-c5ccco5)ccc4c3CCN1C(=O)[C@@H](CC(=O)NCCC1=CCCCC1)C[C@@H]2C(=O)N1CCN(C(=O)c2ccco2)CC1	-	43	.	.	-
CN(CC(=O)Nc1cc([N+](=O)[O-])ccc1Cl)Cc1ccc(Br)cc1	-	-	-	-	-
Cc1cc(C)c2c(N)c(C(=O)N/N=C/c3ccccc3)sc2n1	-	42.9	-	-	-
COc1cc(C=C2C(=O)C=CC2=O)ccc1O	.	.	43	-	.
c1ccc2c(c1)OCCOCCOc1ccccc1OCCOCCO2	-	-	-	53	-
O=C(N/N=C/c1ccc([N+](=O)[O-])o1)c1ccc(O)cc1	-	74	-	-	-
O=[N+]([O-])c1cnn2cc(Br)cnc12	-	74	-	-	-
O=c1c(-c2ccnn2-c2cccc(Cl)c2)cnc2n1CCS2	-	-	-	-	-

Screening data deposited in PubChem BioAssay by The Scripps Research Institute Molecular Screening Center.
